Measured values pooled from the literature.
Protocols differ between the studies behind these lines.
FGFR1: Fibroblast growth factor receptor 1 (FGFR1, Homo sapiens, UniProt P11362)
FGFR1 V561M: Fibroblast growth factor receptor 1 (FGFR1, Homo sapiens, UniProt P11362, V561M)

CCCS(=O)(=O)Nc1ccc(F)c(C(=O)c2c[nH]c3ncc(-c4ccc(Cl)cc4)cc23)c1F  inhibition (FGFR1; enzyme activity; inhibitor; 1 µM): < 10%
CC(C)(O)c1cncc(-c2nc3ccc(F)cc3n2C2CC2)c1  remaining binding (FGFR1; cell-free assay; competition with immobilised ligand; 1 µM): 100%
C/C=C/C(=O)Nc1ccc(-n2nc3c(=O)[nH]nc(N)c3c2-c2oc3ccc(C)cc3c2C)cc1  inhibition (FGFR1; enzyme activity; inhibitor; ELISA; 10 nM): 20.2%
CCN(CC)CCNC(=O)c1c(C)[nH]c(/C=C2\C(=O)Nc3ccc(F)cc32)c1C  remaining signal (FGFR1; cell-free assay; 0.5 µM): 66.1%
COc1cc2nccc(Oc3ccc(NC(=O)c4c5n(n(-c6ccc(F)cc6)c4=O)CCCC5)cc3)c2cc1OC  inhibition (FGFR1; enzyme activity; inhibitor; 0.1 µM): -7%
Cc1cc(NC(=O)c2cccc3cc(-c4cccc5[nH]nc(N)c45)ccc23)ccc1F  activity vs control (FGFR1 V561M; enzyme activity; inhibitor; 0.1 µM): 92%
Nc1ncnc2occ(-c3ccc(NC(=O)Nc4cc(C(F)(F)F)ccc4F)cc3)c12  remaining signal (FGFR1; cell-free assay; 20 µM): 0.15%
CNCc1ccccc1-c1csc([C@@H](C)Nc2nc(C)nc3cc(OC)c(OC)cc23)c1  remaining binding (FGFR1; cell-free assay; competition with immobilised ligand; 1 µM): 100%
COc1cc(/C=C/C(=O)c2ccc(NC3=C(Cl)C(=O)c4ccccc4C3=O)cc2)cc(OC)c1OC  inhibition (FGFR1; enzyme activity; inhibitor; ADP detection; 1 µM): > 70%
CC/C(=N\NC(=O)NCc1cccc(O)c1)c1ccc(O)c(C)c1O  inhibition (FGFR1 V561M; enzyme activity; inhibitor; 0.1 µM): 10.8%
CC(=O)N1CCC(c2ccc(C(=O)NC3=NCCN3)cc2C(F)(F)F)CC1  remaining binding (FGFR1; cell-free assay; competition with immobilised ligand; 1 µM): 100%
N#CCCc1ccc2c(c1)-c1[nH]c3ccc([N+](=O)[O-])cc3c1CC(=O)N2  remaining signal (FGFR1; cell-free assay; 0.5 µM): 91.9%
Cc1ccc(NC(=O)c2ccc(C)c(C(F)(F)F)c2)cc1C#Cc1nn(C2CCC(O)CC2)c2ncnc(N)c12 (stereo not drawn)  remaining signal (FGFR1 V561M; cell-free assay; 10 µM): 40%
COc1cc2ncnc(Nc3ccc(F)c(Cl)c3)c2cc1OCCCN1CCOCC1  remaining signal (FGFR1; cell-free assay; 0.5 µM): 96.4%
CSc1nc(C)c(-c2ccnc(Nc3ccc(N4CCOCC4)cc3)c2)[nH]1  inhibition (FGFR1; cell-free assay; inhibitor; 10 µM): 26.2%
Cc1ccc(C(=O)NCc2ccsc2)cc1C#Cc1cn(C(C)C)c2ncnc(N)c12  activity vs control (FGFR1; enzyme activity; inhibitor; 1 µM): 33%
COc1cc2ncnc(Nc3ccc(Oc4ccccc4)cc3C)c2cc1OC  inhibition (FGFR1; enzyme activity; inhibitor; 1 µM): 5%
CSc1cccnc1N1CCN(Cc2nc3ccccc3[nH]2)CC1  remaining binding (FGFR1; cell-free assay; competition with immobilised ligand; 1 µM): 100%
CNC(=O)c1cc(Oc2ccc(NC(=O)Nc3ccc(Cl)c(C(F)(F)F)c3)cc2)ccn1  inhibition (FGFR1; enzyme activity; inhibitor; 0.3 µM): 69%
CS(=O)(=O)c1cc(C2(NC(=O)c3cncc4c3cnn4-c3ccc(F)cc3)CC2)ccn1  remaining binding (FGFR1; cell-free assay; competition with immobilised ligand; 1 µM): 95%
C[S+]([O-])c1ccc(-c2nc(-c3ccncc3)c(-c3ccc(F)cc3)[nH]2)cc1 (stereo not drawn)  remaining signal (FGFR1; cell-free assay; 0.5 µM): 90.7%
Cn1cc(Cl)c2c(Oc3c(F)cc(Nc4cc(Cl)nc(N)n4)cc3F)ccnc21  remaining binding (FGFR1; cell-free assay; competition with immobilised ligand; 0.1 µM): 100%
C=CC(=O)Nc1cc(Nc2nccc(Nc3cc(Cl)c(F)cc3C(C)(C)O)n2)c(OC)cc1N1CC[C@@H](N(C)C)C1  inhibition (FGFR1 V561M; enzyme activity; inhibitor; 1 µM): 1%
CCC(=O)N[C@@H]1CC[C@H](C(=O)N(C)c2ccc(-c3nc4ccccc4o3)cc2)C1  remaining binding (FGFR1; cell-free assay; competition with immobilised ligand; 1 µM): 87%
Clc1ccc(Nc2nnc(Cc3ccncc3)c3ccccc23)cc1  remaining signal (FGFR1; cell-free assay; 0.5 µM): 97.2%
Cc1cc(NC(=O)c2cccc(S(F)(F)(F)(F)F)c2)cc(-n2ccn3nc(-c4cccnc4)cc23)c1  remaining binding (FGFR1; cell-free assay; competition with immobilised ligand; 1 µM): 100%
CNc1cccc2cc(C(=O)Nc3ccc(C(=O)O)cc3)c(=O)[nH]c12  inhibition (FGFR1; enzyme activity; inhibitor; 10 µM): 9.9%
